Experimental data from ChEMBL document CHEMBL2021903, “3-Deoxy-3,4-dehydro analogs of XM462. Preparation and activity on sphingolipid metabolism and cell fate” (Bioorg Med Chem, 2012).
The source made the active and inactive calls. No cut-off for these calls is given here.

Assays:
HCT-116 [1] = assay: Effect on sphingolipidome in human HCT116 cells assessed as increase in C18-ceramide per 10^6 cells at 10 uM after 14 hrs by UPLC-TOF analysis relative to control (reference value: 3.9 +/- 0.3 pmol/10^6 cells); type: functional
Method in brief: (§1)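 Cells incubated with compound at 10 µM, 24 h (A549) or 14 h (HCT116); lipids then extracted and profiled. Long-chain bases and phosphates were read by LC-MS/MS (positive electrospray, selected reaction monitoring, C17-dihydrosphingosine and C17-dihydrosphingosine-1-phosphate transitions monitored). Amounts expressed as pmol per 10⁶ cells. Mean ± SD of triplicates; unpaired two-tailed t-test versus control.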

HCT-116 [2] = assay: Effect on sphingolipidome in human HCT116 cells assessed as reduction in C24-ceramide per 10^6 cells at 10 uM after 14 hrs by UPLC-TOF analysis relative to control; type: functional, cell-based; method in brief: as §1
A549 [3] = assay: Effect on sphingolipidome in human A549 cells assessed as increase in total ceramides at 10 uM after 24 hrs by UPLC-TOF analysis; type: functional, cell-based; method in brief: as §1
HCT-116 [4] = assay: Induction of […] in human HCT116 cells at 20 uM after 14 hrs by Annexin V-propidium iodide staining based flow cytometry; type: functional
HCT-116 [5] = assay: Effect on sphingolipidome in human HCT116 cells assessed as increase in dihydrosphingomyelins per 10^6 cells at 10 uM after 14 hrs by UPLC-TOF analysis relative to control; type: functional, cell-based; method in brief: as §1
HCT-116 [6] = assay: Cytotoxicity against human HCT116 cells after 24 hrs by MTT assay; type: functional; conditions: HCT-116, 24 h, read-out: LD50 (the source's name)
Method in brief: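 Cells seeded at 10⁵ cells/mL; after 24 h medium replaced with fresh medium with or without test compounds across a concentration range. Viable cells counted by MTT after 24 h of treatment. LD₅₀ (µM) obtained by regression analysis of dose–response curves from two experiments with triplicates. HCT116 kept in low-glucose DMEM with 10% FBS at 37 °C, 5% CO2; cells used at about 80% confluence.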

HCT-116 [7] = assay: Effect on sphingolipidome in human HCT116 cells assessed as reduction in sphingomyelins per 10^6 cells at 10 uM after 14 hrs by UPLC-TOF analysis relative to control; type: functional, cell-based; method in brief: as §1
A549 [8] = assay: Effect on sphingolipidome in human A549 cells assessed as increase in C18-ceramide per 10^6 cells at 10 uM after 24 hrs by UPLC-TOF analysis (reference value: 4.8 +/- 0.5 pmol/10^6 cells); type: functional; method in brief: as §1
HCT-116 [9] = assay: Effect on sphingolipidome in human HCT116 cells assessed as increase in glucosyldihydroceramides per 10^6 cells at 10 uM after 14 hrs by UPLC-TOF analysis relative to control; type: functional, cell-based; method in brief: as §1
HCT-116 [10] = assay: Effect on sphingolipidome in human HCT116 cells assessed as increase in dihydroceramide per 10^6 cells at 10 uM after 14 hrs by UPLC-TOF analysis relative to control; type: functional; method in brief: as §1
HCT-116 [11] = assay: Effect on sphingolipidome in human HCT116 cells assessed as dihydrosphingosine-1-phosphate level per 10^6 cells at 10 uM after 14 hrs […] relative to control; type: functional, cell-based
HCT-116 [12] = assay: Effect on sphingolipidome in human HCT116 cells assessed as reduction in C16-sphingomyelin per 10^6 cells at 10 uM after 14 hrs by UPLC-TOF analysis relative to control; type: functional, cell-based; method in brief: as §1
A549 [13] = assay: Effect on sphingolipidome in human A549 cells assessed as increase in dihydroceramide per 10^6 cells at 10 uM after 24 hrs by UPLC-TOF analysis relative to control; type: functional; method in brief: as §1
HCT-116 [14] = assay: Induction of apoptosis in human HCT116 cells at 15 uM after 14 hrs by Annexin V-propidium iodide staining based flow cytometry; type: functional, cell-based
Method in brief: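 HCT116 (clone 40–16) in low-glucose DMEM with 10% FBS and 1% penicillin–streptomycin, seeded 2.5×10⁵ cells/mL. After 24 h, medium replaced with compound-containing medium; ethanol vehicle to controls. After incubation, cells PBS-washed, trypsinized, stained with Annexin V and propidium iodide, analysed by flow cytometry. Mean ± SD, 3 experiments in triplicate.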

HCT-116 [15] = assay: Effect on sphingolipidome in human HCT116 cells assessed as reduction in glucosylceramides per 10^6 cells at 10 uM after 14 hrs by UPLC-TOF analysis relative to control; type: functional, cell-based; method in brief: as §1
HCT-116 [16] = assay: Effect on sphingolipidome in human HCT116 cells assessed as sphingosine-1-phosphate level per 10^6 cells at 10 uM after 14 hrs by UPLC-TOF analysis (reference value: 1.49 +/- 0.70/10^6 cells); type: functional; method in brief: as §1
[17] = target: T1, Sphingolipid delta(4)-desaturase DES1 (Homo sapiens) (UniProt O15121); assay: Inhibition of Des1 in human HCT116 cells assessed as formation of CerC6NBD from dhCerC6NBD at =>100 uM after 4 hrs by HPLC-FD analysis; type: cell-based; conditions: HCT-116
T1 sequence (whole entry): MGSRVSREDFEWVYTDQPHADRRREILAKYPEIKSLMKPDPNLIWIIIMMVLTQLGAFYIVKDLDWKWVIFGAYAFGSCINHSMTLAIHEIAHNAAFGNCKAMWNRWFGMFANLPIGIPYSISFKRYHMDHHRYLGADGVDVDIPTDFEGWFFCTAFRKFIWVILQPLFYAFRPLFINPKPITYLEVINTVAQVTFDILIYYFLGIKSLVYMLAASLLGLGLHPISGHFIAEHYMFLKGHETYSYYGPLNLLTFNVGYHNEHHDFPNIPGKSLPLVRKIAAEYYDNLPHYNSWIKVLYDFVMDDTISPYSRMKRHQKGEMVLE
Method in brief: (§2)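 Des1 activity in A549 and HCT116 cells: intact cells seeded 2×10⁵/well and incubated 4 h with dhCerC6NBD and compound. Dose–response used cell lysates incubated 4 h with 10 µM dhCerC6NBD plus graded compound. CerC6NBD measured by HPLC with fluorescence detection. IC50 from sigmoidal variable-slope regression; mean ± SD, three experiments in triplicate.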

[18] = target: T1, Sphingolipid delta(4)-desaturase DES1 (Homo sapiens); assay: Inhibition of Des1 in human A549 cells assessed as formation of CerC6NBD from dhCerC6NBD at =>100 uM after 4 hrs by HPLC-FD analysis; type: cell-based; method in brief: as §2

Compound | Activity (HCT-116 [1]) [pmol] | Activity (HCT-116 [2]) | Activity (A549 [3]) | Activity (HCT-116 [4]) | Activity (HCT-116 [5]) | CC50 (HCT-116 [6]) [µM] | Activity (HCT-116 [7]) | Activity (A549 [8]) [pmol] | Activity (HCT-116 [9]) | fold change (FC) (HCT-116 [10]) | Activity (HCT-116 [11]) | Activity (HCT-116 [12]) | fold change (FC) (A549 [13]) | Activity (HCT-116 [14]) | Activity (HCT-116 [15]) | Activity (HCT-116 [16]) [pmol] | inhibition [17] [%] | inhibition [18] [%]
CCCCCCCCCCCCCS/C=C/[C@H](CO)NC(=O)CCCCCCC | 16 | Active | inactive | inactive | Active | 28 | Active | 11.5 | Active | 8.5 | inactive | Active | 3.5 | Active | Active | 1.25 | – | –
CCCCCCCCCCCCCS/C=C/[C@H](CO)NC(=O)C(C)(C)C | 10.8 | Active | inactive | inactive | Active | 30 | Active | 7 | Active | 4.5 | inactive | Active | 1.9 | Active | Active | 2.17 | 50 | 50
CCCCCCCCCCCCCS/C=C/[C@H](CO)NC(=O)c1ccc(C(C)(C)C)cc1 | – | – | inactive | – | – | 81 | – | – | – | – | – | – | – | – | – | – | 50 | 50
